High-throughput results deposited in PubChem BioAssay by Broad Institute.
dFosB act: activators of mouse delta FosB homodimer; purified delta FosB, TAMRA-CDK5 oligo fluorescence polarization; percent of positive-control signal above neutral wells; P13346; activation, % at 25 µM; AID 493131; 340,000 tested, 0.99% active;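 active means mean activation above about 17%, with every replicate also reaching it, limit read from the data, passing the limit was not always enough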
Target sequence (P13346 whole entry, looked up): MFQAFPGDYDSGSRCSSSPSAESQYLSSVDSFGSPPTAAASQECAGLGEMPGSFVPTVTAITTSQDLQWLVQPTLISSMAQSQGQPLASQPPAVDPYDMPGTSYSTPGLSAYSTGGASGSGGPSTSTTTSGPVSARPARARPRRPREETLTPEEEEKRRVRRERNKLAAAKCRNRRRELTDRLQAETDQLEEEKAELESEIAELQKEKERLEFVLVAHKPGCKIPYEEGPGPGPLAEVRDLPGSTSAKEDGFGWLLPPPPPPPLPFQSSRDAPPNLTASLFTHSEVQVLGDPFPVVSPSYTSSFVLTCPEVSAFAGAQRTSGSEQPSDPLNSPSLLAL
S100A4 MyoIIA: blocks human S100A4 binding to myosin IIA peptide | 360,000 tested, 0.14% active | S100A4/TAMRA-MyoIIA peptide fluorescence polarization | inhibition, % at 10.7 µM;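 active means mean inhibition of at least 70% across replicates, with every replicate also reaching that level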
Target sequence (P26447 whole entry, looked up): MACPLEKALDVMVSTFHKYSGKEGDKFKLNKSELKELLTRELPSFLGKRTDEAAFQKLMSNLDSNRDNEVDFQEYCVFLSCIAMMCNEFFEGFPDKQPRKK
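System – human S100A4 monomer protein, biochemical binding assay · Buffer or medium – Calcium-containing HEPES buffer, pH 7.2 · Timing – 5 min between mix addition and reading · Also added – TAMRA-labelled myosin IIA heavy-chain peptide probe, 5 nM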
FGF22 binding: binders of recombinant human FGF22 by thermal shift; Q9HCT0; activity (Tm shift, normalised), % at 9.99 µM; SYPRO orange fluorescence; percent of sucrose octasulfate shift, DMSO zero; 340,000 tested, 1.5% active;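 active means mean Tm shift, scaled 0 neutral to 100 positive control, at about 1.3% or above, every replicate too, limit read from the data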
Target sequence (Q9HCT0 whole entry, looked up): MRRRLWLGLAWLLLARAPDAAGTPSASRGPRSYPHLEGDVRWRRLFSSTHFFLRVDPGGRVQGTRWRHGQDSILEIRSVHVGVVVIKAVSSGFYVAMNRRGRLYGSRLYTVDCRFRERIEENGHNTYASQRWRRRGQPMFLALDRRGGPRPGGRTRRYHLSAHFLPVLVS
F508del corr: correctors of CFTR F508del function in bronchial epithelial cells; AID 720511; 350,000 tested, 0.36% active; activity (quench increase), % at 7.58 µM; CFBE cells, YFP halide quenching; stimulated with forskolin plus potentiator P3; % fluorescence drop versus neutral controls;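 active means mean added fluorescence quench of at least 8% versus neutral control, with both replicates also reaching 8%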;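 further: cells transiently co-express mutant CFTR-F508del with the halide-sensitive YFP; corrector assay measuring rescue of mutant channel to the surface after 24 h compound exposure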
Large screens that a line does not name were inactive; ! = not active in a repeat. Hits are enriched below; roughly 2.2% of the tested compounds scored in any of these assays.

CC(C)(C)c1csc(NC(=O)c2cccs2)n1	none (no result: S100A4 MyoIIA, FGF22 binding, F508del corr)
C[C@@H]1CN([C@H](C)CO)S(=O)(=O)c2ccc(-c3cccnc3)cc2O[C@@H]1CN(C)C(=O)CC1CC1	S100A4 MyoIIA 108 (no result: dFosB act)
O=C1CCN(Cc2nc(-c3ccc(Cl)cc3)no2)CCN1	FGF22 binding 43
CN(C)c1ccc(/C=C/c2ccc3ccccc3[n+]2C)cc1	dFosB act 95.6 (no result: S100A4 MyoIIA, FGF22 binding, F508del corr)
C[C@H](CO)N1C[C@H](C)[C@H](CN(C)S(=O)(=O)c2cn(C)cn2)OCCCC[C@H](C)Oc2ccc(NS(=O)(=O)c3cn(C)cn3)cc2C1=O	none (no result: dFosB act)
COc1cc(C(=O)N(Cc2cccnc2)Cc2cc3cc4c(cc3[nH]c2=O)OCCO4)cc(OC)c1OC	none (no result: S100A4 MyoIIA, FGF22 binding, F508del corr)
Oc1ccc(Cl)cc1Sc1cc(Cl)ccc1O	FGF22 binding 2.3
CN1CCN(NC(=S)NC2CCCC2)CC1	FGF22 binding 43
COc1ccc(NC(=O)N(C)C[C@H]2Oc3ccc(NS(=O)(=O)c4ccc(Cl)cc4)cc3CC(=O)N([C@@H](C)CO)C[C@H]2C)cc1	none (no result: dFosB act)
CCC(=O)Nc1ccc2c(c1)OC[C@@H](C)N(C(=O)C1CCC1)C[C@H](C)[C@@H](OC)CN(C)C2=O	none (no result: dFosB act)
COc1ccc(C#Cc2ccc3c(c2)O[C@@H](CN(C)C(=O)CN2CCOCC2)[C@@H](C)CN([C@H](C)CO)S3(=O)=O)cc1	none (no result: dFosB act)
CC(OC(=O)/C=C/c1ccc(Br)cc1)C(=O)N1CCOCC1 (configuration not stated)	none (no result: FGF22 binding)
C[C@H](O)C#Cc1cnc2c(c1)C(=O)N([C@H](C)CO)C[C@H](C)[C@@H](CN(C)C(=O)Nc1ccc(C(F)(F)F)cc1)O2	none (no result: dFosB act)
Cc1ccc(C(=O)O)cc1-c1ccc(/C=C2\SC(=O)N(CC(=O)Nc3ccccc3)C2=O)o1	none
CCOC(=O)c1cc(-c2ccc(F)cc2)n(CC(=O)NC(C)CC)c1C (configuration not stated)	FGF22 binding 43
O=C(CCNS(=O)(=O)c1ccc(Cl)cc1)OCC(=O)N1CCN(C(=O)c2ccco2)CC1	FGF22 binding 13
Cc1noc(C)c1S(=O)(=O)N(C)C[C@@H]1OCCCC[C@H](C)Oc2ccc(NC(=O)Nc3ccccc3)cc2C(=O)N([C@@H](C)CO)C[C@H]1C	none (no result: dFosB act)
O=C(Cc1ccccc1[N+](=O)[O-])NCc1ccco1	FGF22 binding 44
CC(=O)N1[C@H](C(=O)N[C@@H](C)c2ccccc2)[C@@H](CO)[C@@H]2Cn3c(cccc3=O)[C@@H]21	none (no result: dFosB act)
CCN1[C@H](C(=O)N(C)C)[C@@H](CO)[C@@H]2Cn3c(ccc(C4=CCCCC4)c3=O)[C@@H]21	none (no result: dFosB act, FGF22 binding)
CCCCC(=O)N1CCCC(c2nc(-c3cccc(OC)c3)no2)C1 (configuration not stated)	FGF22 binding 43
CN1CCN(C(=O)C[C@@H]2C[C@H]3c4cc(NC(=O)Nc5ccc(C(F)(F)F)cc5)ccc4O[C@H]3[C@@H](CO)O2)CC1	none (no result: dFosB act)
CO[C@H]1CN(C)C(=O)c2ccc(NC(=O)c3cccc(F)c3)cc2OC[C@H](C)N(C)C[C@@H]1C	none (no result: dFosB act)
CCOC(=O)CSc1nc(-c2ccccc2)nc2ccc(C)cc12	FGF22 binding 43.4
O=C(NCCO)C(=O)c1c(-c2ccc(Cl)cc2)cc2ccccn12	FGF22 binding 43.8
COc1cc(NC(=O)COn2nnc3ccc(S(C)(=O)=O)cc32)cc(OC)c1	FGF22 binding 43.1
O=Nc1nc2ncccn2c1-c1ccccc1	none
COc1cccc(S(=O)(=O)N2C[C@@H]3N[C@H](C2)C3c2ccc(-c3cccc(C)c3)cc2)c1 (some centres not stated)	F508del corr 12.1! (no result: dFosB act, FGF22 binding)
CCCCn1c(N)c(N(CCC(C)C)C(=O)C2CC(=O)N(c3ccc4c(c3)OCCO4)C2)c(=O)[nH]c1=O (configuration not stated)	none
Cc1ccc(S(=O)(=O)N2CCN(C(=O)COC(=O)COc3ccc(Cl)cc3)CC2)c(C)c1	dFosB act 207.5
C[C@@H]1CN([C@@H](C)CO)C(=O)c2cc(C#CCN(C)C)cnc2O[C@H]1CN(C)Cc1ccc(-c2ccccc2)cc1	F508del corr 9.2! (no result: dFosB act)
C[C@@H]1CN([C@@H](C)CO)S(=O)(=O)c2ccc(/C=C/c3ccccc3)cc2O[C@@H]1CN(C)C(=O)NC1CCCC1	none (no result: dFosB act)
C[C@H](CO)N1C[C@H](C)[C@@H](CN(C)C(=O)CCCN(C)C)OCCCC[C@H](C)Oc2ccc(NS(=O)(=O)c3cn(C)cn3)cc2C1=O	none (no result: dFosB act)
O=S(=O)(Nn1cnnc1)c1ccccc1	none (no result: FGF22 binding, F508del corr)
Cc1ccc(S(=O)(=O)Nc2ccc3c(c2)CC(=O)N([C@@H](C)CO)C[C@H](C)[C@@H](CN(C)C(=O)NC2CCCCC2)O3)cc1	none (no result: dFosB act)
CC1=[N+](C)c2c(ccc3cccnc23)C1(C)C	S100A4 MyoIIA 159
CCN(CC(=O)Nc1ccc(C)c(F)c1)CC(=O)NC(C)(C)C	FGF22 binding 43
COc1cc(/C=C2\SC(=Nc3ccc(Cl)c(C(=O)O)c3)NC2=O)c(Br)c(Br)c1O	F508del corr 29
CO[C@H]1CN(C)C(=O)c2ccc(NC(=O)C3CC3)cc2OC[C@H](C)N(CC2CCOCC2)C[C@H]1C	none (no result: dFosB act)
Cn1c(=O)[nH]c(=O)c2cc(C(=O)c3cc(F)ccc3O)cnc21	FGF22 binding 43
Cc1sc2nc(SCC(=O)N3CCOCC3)[nH]c(=O)c2c1C	none
Cc1cccc(Cc2c(C)[nH]c(=O)c(C#N)c2C)c1	FGF22 binding 43
O=C(Nc1cccc(F)c1)/C(=C\c1cccnc1)NC(=O)c1ccco1	FGF22 binding 44
CCC(C)OC(=O)c1[nH]c2c(c1C)C(=O)CC(c1ccc(N(C)C)cc1)C2 (configuration not stated)	dFosB act 29
Cc1nc2nc(C)c(C)nc2nc1C	FGF22 binding 42.9 (no result: dFosB act)
CN(C)c1ccc(C2(O)C(=O)c3ccccc3C2=O)cc1	none
CC(=O)Oc1cc(C(=O)OCC(=O)NC23CC4CC(CC(C4)C2)C3)cc(OC(C)=O)c1OC(C)=O	F508del corr 10.1
CCc1ccc(Nc2n[n+](-c3ccccc3)c(-c3ccc(N(CC)CC)cc3)s2)cc1	dFosB act 74.6
O=C(Cc1ccccc1)NCCSCc1ccc(Cl)cc1	none (no result: S100A4 MyoIIA, FGF22 binding, F508del corr)
CN(Cc1cccs1)C(=O)c1cccc(S(=O)(=O)N2CCCCCC2)c1	F508del corr 31.2
COc1ccccc1C(=O)Nc1onc(C)c1C#N	F508del corr 18.2
CCOC(=O)/C(=C/C=C1\Sc2ccccc2N1CC)C(C)=O	none (no result: S100A4 MyoIIA, FGF22 binding, F508del corr)
COCC(=O)N1C[C@@H](C)[C@@H](OC)CN(C)C(=O)c2cc(NC(=O)Nc3cccc(F)c3)ccc2OC[C@H]1C	none (no result: dFosB act)
C[C@@H]1CN([C@H](C)CO)C(=O)Cc2cc(NC(=O)Nc3ccc(C(F)(F)F)cc3)ccc2O[C@H]1CN(C)C(=O)Nc1cccc2ccccc12	none (no result: dFosB act)
O=C(NC1CCCc2ccccc21)c1ccc([N+](=O)[O-])cc1 (configuration not stated)	FGF22 binding 43
COc1ccc(C(=O)Nc2ccc(NC(=O)c3cccs3)cc2)cc1Cl	dFosB act inconclusive, FGF22 binding 43
C[C@@H](NC(=O)C[C@@H]1C=C[C@@H](NC(=O)Cc2ccccn2)[C@@H](CO)O1)c1ccccc1	none (no result: dFosB act)
C[n+]1c2cc(N)ccc2cc2ccc(N)cc21	dFosB act 33!, F508del corr 62
Cc1ccccc1NC(=O)C1CCN(S(=O)(=O)c2ccc3c(c2)NC(=O)C(C)S3)CC1 (configuration not stated)	S100A4 MyoIIA 111
COC(=O)c1[nH]c2c(c1C)C(=O)CC(c1ccc(OC)cc1)C2 (configuration not stated)	none
CCc1ccc(OCC(=O)NN2Cc3ccccc3C2=N)cc1	FGF22 binding 43
